Assay outcomes (PubChem BioAssay)
MT1-MMP act inh: inhibitors of human MT1-MMP activation. P50281. HT1080 RFP-PRO-GFP cells, GFP/RFP ratio fluorescence, overnight; percent of plate control window, DMSO zero. GFP/RFP ratio change, % at 20 µM. actives 0.061% (n = 360,000);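 active = GFP/RFP ratio change of at least 30% with cell ATP level not reduced by more than half and red fluorescence within 50% of control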
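system = RFP-PRO-GFP reporter HT1080 cells | dosing = 20 µM single dose, 1% DMSO | timing = overnight cell settling, then overnight compound exposure, 37 °C, 5% CO2 | read-out basis = GFP/RFP fluorescence ratio | controls = DMSO and RFP-L50D-GFP cell wells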
SKN-1 inh: blocks SKN-1 activity in C. elegans; inhibition, % at 21.8 µM; C. elegans VP596 Pgst-4::GFP/RFP ratio, acrylamide-induced, 24 h; actives 0.49% (n = 360,000); AID 624304;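 active = interference check ratio from 0.5 to 1.5 plus GFP to RFP signal ratio inhibition reaching or exceeding a fixed threshold, cut at about 30% in these data, passing the limit was not always enough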
TLR9-MyD88 inh: blocks human TLR9 binding to MyD88; Q9NR96+Q99836; AID 504734; CHO BLA complementation TLR9-MyD88, CCF4 FRET ratio; actives 0.21% (n = 340,000); inhibition, % at 4.98 µM;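 active = inhibition above the mean over all tested compounds plus 3 SD, cut at about 21% in these data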;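 note: 0% = DMSO only wells and 100% = clavulanate BLA inhibitor control wells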
TLR4-MyD88 BLA: inhibitors of human TLR4-MyD88 binding | O00206+Q99836 | HeLa CL3-4 TLR4/MyD88 BLA complementation, FRET ratio | inhibition, % at 8.4 µM | actives 0.18% (n = 200,000); in the data active = inhibition above about 25%;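 note: 0% = vehicle and 100% = reference inhibitor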
Target sequence (O00206 whole entry, looked up): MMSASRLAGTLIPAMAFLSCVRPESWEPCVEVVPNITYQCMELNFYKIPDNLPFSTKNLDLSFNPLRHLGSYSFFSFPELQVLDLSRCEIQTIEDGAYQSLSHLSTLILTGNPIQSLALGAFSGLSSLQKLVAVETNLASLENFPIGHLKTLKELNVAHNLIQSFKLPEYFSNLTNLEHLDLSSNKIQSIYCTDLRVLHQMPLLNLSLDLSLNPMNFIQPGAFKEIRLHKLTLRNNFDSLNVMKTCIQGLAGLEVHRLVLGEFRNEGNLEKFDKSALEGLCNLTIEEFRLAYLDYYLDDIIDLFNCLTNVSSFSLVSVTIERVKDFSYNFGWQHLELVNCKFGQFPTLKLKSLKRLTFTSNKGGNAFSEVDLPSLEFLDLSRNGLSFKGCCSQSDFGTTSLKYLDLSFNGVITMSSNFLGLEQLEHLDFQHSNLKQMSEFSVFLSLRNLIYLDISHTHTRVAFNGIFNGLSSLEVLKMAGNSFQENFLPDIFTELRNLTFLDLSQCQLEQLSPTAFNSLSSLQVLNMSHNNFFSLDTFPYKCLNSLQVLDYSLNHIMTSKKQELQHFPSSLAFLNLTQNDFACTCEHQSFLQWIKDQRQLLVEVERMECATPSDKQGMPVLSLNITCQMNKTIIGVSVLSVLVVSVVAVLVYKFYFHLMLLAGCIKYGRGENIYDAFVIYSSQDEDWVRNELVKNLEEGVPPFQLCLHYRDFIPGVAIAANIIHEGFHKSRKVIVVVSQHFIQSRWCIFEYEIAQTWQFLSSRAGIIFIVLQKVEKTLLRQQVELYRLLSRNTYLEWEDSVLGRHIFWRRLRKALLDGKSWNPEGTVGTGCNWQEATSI
Target sequence (Q99836 whole entry, looked up): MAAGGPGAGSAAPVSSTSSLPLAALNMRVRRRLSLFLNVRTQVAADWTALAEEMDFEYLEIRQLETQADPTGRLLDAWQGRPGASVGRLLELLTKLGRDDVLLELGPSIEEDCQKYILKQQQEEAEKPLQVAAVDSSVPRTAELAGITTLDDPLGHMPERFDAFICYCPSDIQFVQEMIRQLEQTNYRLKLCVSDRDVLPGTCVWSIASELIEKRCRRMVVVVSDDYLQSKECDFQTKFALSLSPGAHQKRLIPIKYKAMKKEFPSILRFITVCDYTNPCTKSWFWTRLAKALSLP
NOD2 RIPK2 PPI: inhibitors of human NOD2-RIPK2 interaction; O43353; CHO BLA complementation NOD2-RIPK2, CCF4 ratio; inhibition, % at 4.98 µM; actives 0.38% (n = 360,000); in the data active = inhibition above about 21%;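 note: 0% = vehicle only and 100% = reference blocker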
TLR9-MyD88 conf: confirmation of human TLR9-MyD88 binding inhibitors. shares compounds with TLR9-MyD88 inh. CHO TLR9/MyD88 BLA complementation, CCF4 FRET ratio. inhibition, % at 4.98 µM. actives 51% (n = 680);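 active = mean inhibition across three repeats above about 21% taken from the earlier screen, limit read from the data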;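 note: blue over green emission ratio reports constitutive TLR9 MyD88 association via BLA complementation; 0% = DMSO vehicle wells and 100% = clavulanate BLA inhibitor wells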
BLA nonselective: counter-screen for TLR9-MyD88 inhibitors: non-selective beta-lactamase inhibitors | shares compounds with TLR9-MyD88 inh | CHO-BLA cells, CCF4 FRET ratio, BLA reporter | inhibition, % at 4.98 µM | actives 7% (n = 680) | AID 540251;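 active = mean inhibition above a 50% cutoff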;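 note: counterscreen of TLR9-MyD88 hits on CMV-driven BLA in CHO-K1 cells; 0% = DMSO alone and 100% = clavulanate blocking BLA; higher means less blue over green ratio so more BLA blockade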
TLR9 CHO tox: counter-screen for TLR9-MyD88 inhibitors: cytotoxicity in CHO cells. shares compounds with TLR9-MyD88 inh. luminescence. inhibition, % at 4.98 µM. actives 39% (n = 680); in the data active = inhibition above about 11%
* hit, by the source's call; x = no result given. Most compounds without a hit are left out; they make up all but 0.99% or so of the library.

SMILES | MT1-MMP act inh | SKN-1 inh | TLR9-MyD88 inh | TLR4-MyD88 BLA | NOD2 RIPK2 PPI | TLR9-MyD88 conf | BLA nonselective | TLR9 CHO tox
COc1ccc(/C=C/C(=O)NC(=S)Nc2ccc(S(=O)(=O)Nc3ccc(OC)nn3)cc2)cc1 | 2.7 | 2.6 | 26.9* | -4.5 | -5.2 | -3.5 | -1.4 | -1.3
COc1ccc(-c2cc(C(F)(F)F)c3c(N)c(C(=O)NCCSC)sc3n2)cc1 | -57.2 | -6.5 | 22.3* | x | 5.5 | 74.3* | 73.4* | 13.6*
COC(=O)CSc1nc(N)c2c3c(sc2n1)C(c1ccccc1)SC(c1ccccc1)C3 (stereo not drawn) | -219.5 | 2.3 | 25.8* | -1.1 | 15.2 | -4.2 | -1.1 | 1.0
O=C(NCCCN1CCOCC1)c1nn(-c2ccccc2)c(=O)c2ccccc12 | -3.5 | -0.6 | 2.5 | x | 4.6 | x | x | x
Cc1[nH]c2ccccc2c1CC#N | -0.6 | 6.4 | 3.7 | x | 8.0 | x | x | x
O=C1C=CC(=O)N1c1ccc2c(c1)C(NC(=O)C(F)(F)F)c1ccccc1-2 (stereo not drawn) | 0.6 | 16.4 | 29.9* | x | 4.9 | 36.1* | 11.4 | 98.2*
Cc1c(NC(=O)CSc2nnc(-c3ccncc3)o2)c(=O)n(-c2ccccc2)n1C | 1.5 | 8.1 | -3.1 | 5.3 | 3.2 | x | x | x
COc1cccc(C2C=C(c3ccc(Br)s3)Nc3ncnn32)c1OC (stereo not drawn) | -112.9 | 4.5 | 27.4* | 20.9 | 31.4* | 5.1 | 4.9 | 2.4
O=C(COC(=O)/C=C/c1ccc(Cl)cc1)Nc1ccc2[nH]c(=O)[nH]c2c1 | -1.3 | 6.7 | 23.1* | x | 1.9 | 8.9 | 5.4 | 13.5*
Cc1cccc(N2C(=O)/C(=C\c3ccc(OC(F)F)cc3)c3ccccc3C2=O)c1 | -3.4 | -5.8 | 50.1* | 16.6 | -3.2 | 45.2* | 47.2 | 0.3
COc1cc(OC)cc(C(=O)NCCCCc2ccccc2)c1 | 1.5 | -0.2 | 2.7 | x | 2.1 | x | x | x
O=C(COc1ccccc1Cl)N1CCNC1=O | -0.9 | -6.4 | 8.4 | x | -0.6 | x | x | x
Cc1c(C(=O)N(C)C2CCCCC2)sc2ncnc(N3CCN(c4ccccc4)CC3)c12 | -6.9 | 25.2 | -4.2 | x | -6.4 | x | x | x
Clc1ccc(Nc2ncnc3ccc(Br)cc23)cc1 | -27.4 | 36.3* | -8.7 | 1.7 | 3.0 | x | x | x
O=C1c2ccccc2C(=O)c2c(NCc3cccnc3)cccc21 | 28.2 | 42.8* | -9.5 | -4.5 | -8.2 | x | x | x
CCOC(=O)CNc1c(-c2ccc(F)cc2)nc2cnccn12 | -3.9 | -9.1 | 24.4* | 14.4 | 16.1 | 7.8 | 6.7 | -1.9
CCOC(=O)COc1ccc2c(C#N)c3ccccn3c2c1 | -3.3 | -2.9 | 25.8* | 14.8 | 3.8 | 2.7 | 6.3 | 1.1
C[C@H](CO)N1C[C@H](C)[C@@H](CN(C)C(=O)c2ccncc2)OCc2cnnn2CCCC1=O | -0.6 | -10.9 | -1.9 | x | -3.7 | x | x | x
CCCCCc1n[nH]c2c1CCCC2 | -0.9 | 9.0 | 0.2 | x | 0.7 | x | x | x
N#Cc1ccccc1COC(=O)CCC(=O)c1cccs1 | -2.0 | 3.2 | 5.0 | x | 3.3 | x | x | x
Cc1ccc(-c2nc3cccnc3o2)cc1NC(=O)COc1ccc(C(C)(C)C)cc1 | 4.0 | 43.0* | -12.0 | 0.6 | 5.1 | x | x | x
COC(=O)C1=C(N)Oc2cc(C)n(CC3CCCO3)c(=O)c2C1c1ccc(Cl)c(Cl)c1 (stereo not drawn) | 3.4 | 32.6* | -2.1 | -12.1 | -5.5 | x | x | x
O=C(NCc1ccccc1)C(c1cccc2ccccc12)n1c(=O)c(-c2ccco2)nc2ccccc21 (stereo not drawn) | -4.0 | 2.4 | x | x | -10.8 | x | x | x
O=[N+]([O-])c1ccc(Sc2cc[n+]([O-])c3ccccc23)c([N+](=O)[O-])c1 | -1.4 | -1.1 | 31.7* | x | -0.8 | 23.5* | 7.2 | 30.3*
CCOC(=O)C(Oc1ccc2c(-c3ccccc3)cc(=O)oc2c1C)c1ccccc1 (stereo not drawn) | -11.9 | 0.4 | 8.6 | 5.4 | 0.8 | x | x | x
SMILES | MT1-MMP act inh | SKN-1 inh | TLR9-MyD88 inh | TLR4-MyD88 BLA | NOD2 RIPK2 PPI | TLR9-MyD88 conf | BLA nonselective | TLR9 CHO tox
Cc1cc2nc3c(=O)n(C4CCCCC4)c(=O)[nH]c3nc2cc1N | -134.9 | -44.1 | 27.9* | 11.9 | 6.3 | 19.6 | 25.0 | -0.3
NC(=O)C1CCN(c2ccc3c(c2)S(=O)(=O)c2ccccc2C3=O)CC1 | -72.0 | -8.5 | 22.9* | x | 1.3 | 6.1 | 5.1 | 0.0
COC1(OC)C=CC(=O)C=C1NC(=O)c1ccccc1OC(C)=O | 5.5 | 9.2 | -11.8 | x | 4.5 | x | x | x
CCC1CCCCN1S(=O)(=O)c1ccc(NC(=O)c2ccncc2)cc1 (stereo not drawn) | 4.7 | 17.8 | -2.4 | x | 5.1 | x | x | x
Cc1c(O)ccc2c(CN3CCN(CCO)CC3)cc(=O)oc12 | -7.9 | 12.1 | 26.8* | -3.1 | 12.5 | 10.3 | 8.4 | 1.5
CN(C)Cc1c(C(=O)N/N=C/CCc2ccccc2)nnn1-c1nonc1N | 1.1 | -0.6 | 3.6 | x | 9.3 | x | x | x
O=C(COC(=O)/C=C/c1ccc(F)cc1)Nc1ccc2[nH]c(=O)[nH]c2c1 | 4.1 | -12.3 | -8.4 | x | -4.8 | x | x | x
COc1cc(/C=C/C(=O)O)cc(S(=O)(=O)NCc2ccc3c(c2)OCO3)c1OC | 9.0 | -10.0 | 21.3* | 1.2 | -7.1 | 3.3 | -0.3 | -4.9
O=C(OCn1ncc(Br)c(Br)c1=O)c1ccccc1Cl | -7.0 | -17.8 | 31.6* | 14.2 | 82.4* | 35.6* | 24.2 | 100.1*
COc1ccc(S(=O)(=O)N(CC(=O)N2CCCCCC2)c2ccccc2OC)cc1 | -2.0 | 13.4 | -3.0 | x | -7.0 | x | x | x
CC1CCN(C(=O)COC(=O)c2cccc(S(=O)(=O)N3CCOCC3)c2)CC1 | 3.3 | 23.9 | -13.0 | x | -17.1 | x | x | x
COc1ccc(N=Cc2sc(O)c3ccccc23)cc1 | -281.9 | -0.6 | 22.3* | 21.0 | 2.1 | 20.9* | 18.3 | -1.1
O=C(OCn1ncc(Cl)c(Cl)c1=O)c1cccc(C(F)(F)F)c1 | -5.8 | 1.2 | 30.3* | 16.8 | 48.4* | 24.4* | 12.5 | 97.2*
Cc1c(CN2CCC(CO)(CCOc3ccccc3)CC2)c(=O)n(-c2ccccc2)n1C | 3.5 | -6.5 | 34.2* | 0.8 | -10.0 | 0.8 | 4.6 | -2.3
Cc1ccc2c(c1)c(C1=c3ccccc3=NC1=O)c(O)n2C | -2.6 | -7.7 | 12.0 | x | 12.1 | x | x | x
